ChEMBL document CHEMBL5325429, “Antibacterial and antibiofilm activity of permanently ionized quaternary ammonium fluoroquinolones” (Eur J Med Chem, 2023)
Structures can show the parent of a compound that is named as a salt. Active and inactive are the calls of the source. No cut-off for these calls is given here.

Columns and labels:
Staphylococcus aureus [1] = assay: Antibiofilm activity against Staphylococcus aureus assessed as inhibition of biofilm formation at 2.5 to 5 uM incubated for 18 hrs relative to control; set-up: scale not given: the % may be the effect or the level left; settings: dose 2.5-5 µM
Staphylococcus aureus [2] = assay: Antibiofilm activity against Staphylococcus aureus ATCC 25923 assessed as assessed as log 10 reduction in CFU at 200 uM incubated for 18 hrs; format: functional
In short: (§1)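 Post-exposure CFU count. Biofilms were grown 18 h at 37 °C, 220 rpm, from a 10^6 CFU/mL TSB culture. Planktonic cells were removed, then compound (50x DMSO stock) in fresh TSB was added for a further 24 h. Wells were PBS-washed, scraped into PBS, serially diluted 10-fold and spotted on agar. After 24 h incubation, spots with 3–30 colonies were counted and reported as log10 cells/mL. Two experiments on different days, two technical replicates each.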

Pseudomonas aeruginosa [3] = assay: Antibiofilm activity against Pseudomonas aeruginosa ATCC 15442 assessed as reduction in bacterial viability at 10 to 50 uM incubated for 18 hrs; format: functional; settings: dose 10-50 µM
In short: (§2)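 Biofilm viability by resazurin. 10^6 CFU/mL TSB culture was exposed to compound (50x DMSO stock) for 18 h at 37 °C with shaking at 220 rpm. Biofilm was washed once with PBS and stained with resazurin (1:20 in PBS) in the dark at 37 °C for about 1 h (P. aeruginosa) or about 30 min (S. aureus). Fluorescence ex 560/em 590 is given as % of untreated control.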

Staphylococcus aureus [4] = assay: Antibacterial activity against Staphylococcus aureus ATCC 29213 assessed as bacterial growth inhibition incubated for 24 hrs by broth microdilution assay; format: functional
In short: (§3)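 Broth microdilution per CLSI. Colonies from overnight Mueller Hinton agar were suspended in 0.9% saline, set by densitometer, and diluted in cation-adjusted MHB to 1×10^6 CFU/mL. This was mixed 1:1 with compound and incubated 24 h at 37 °C. A600 was read versus untreated control and checked visually. Screen at 50 μM; compounds with ≥80% inhibition went to MIC testing at 75–0.78 μM. […] Two independent experiments, three technical replicates each.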

Staphylococcus aureus [5] = assay: Antibiofilm activity against Staphylococcus aureus ATCC 25923 assessed as reduction in bacterial biomass at 50 uM incubated for 18 hrs; format: functional, organism-based
In short: (§4)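 Pre-exposure biofilm: 10^6 CFU/mL TSB culture with compound (50x DMSO stock), 18 h at 37 °C, shaken at 220 rpm. After the resazurin read, biofilms were ethanol-fixed for 15 min, dried, and stained 5 min with 100x-diluted crystal violet. After two water washes, dye was solubilised in 96% ethanol for about 1 h and read at A595. Total biomass is expressed as % of untreated control.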

[6] = Cytotoxicity against mouse BALB/3T3 clone A31 cells upto 50 uM incubated for 48 hrs by celltiter glo luminescent assay; format: toxicity, cell-based; settings: balb/3t3 clone a31, 48 h
Pseudomonas aeruginosa [7] = assay: Antibacterial activity against Pseudomonas aeruginosa ATCC 27853 assessed as bacterial growth inhibition incubated for 24 hrs by broth microdilution assay; format: functional
In short: as §3

[8] = Selectivity index, ratio of CC50 for cytotoxicity against mouse BALB/3T3 clone A31 cells to MIC for antibacterial activity against Pseudomonas aeruginosa ATCC 27853 assessed as bacterial growth inhibition; format: toxicity, cell-based; settings: read-out: Selectivity Index
Pseudomonas aeruginosa [9] = assay: Antibiofilm activity against Pseudomonas aeruginosa ATCC 15442 assessed as reduction in bacterial biomass incubated for 18 hrs by crystal violet staining based assay; format: functional
In short: as §4

Pseudomonas aeruginosa [10] = assay: Antibiofilm activity against Pseudomonas aeruginosa ATCC 15442 assessed as reduction in biofilm formation at 5 to 25 uM incubated for 18 hrs relative to control; format: functional; set-up: scale not given: the % may be the effect or the level left; settings: dose 5-25 µM
In short: (§5)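 Pre-exposure biofilm assay. Inoculum: TSA colonies grown in TSB at 37 °C, 220 rpm, to OD 0.3–0.35, then diluted 100-fold to about 10^6 CFU/mL. Culture was mixed with compound (50x DMSO stock) and shaken at 220 rpm for 18 h at 37 °C. Biofilm was read by resazurin fluorescence (ex 560/em 590) and by crystal violet A595, as % of untreated control.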

Staphylococcus aureus [11] = assay: Antibiofilm activity against Staphylococcus aureus ATCC 25923 assessed as reduction in bacterial viability at 50 uM incubated for 18 hrs by resazurin staining based assay relative to control
[12] = Cytotoxicity against mouse BALB/3T3 clone A31 cells assessed as viable cells at 200 uM incubated for 48 hrs by celltiter glo luminescent assay relative to control; format: toxicity, cell-based; settings: read-out: Activity
Pseudomonas aeruginosa [13] = assay: Antibiofilm activity against Pseudomonas aeruginosa ATCC 15442 assessed as log 10 reduction in CFU at 200 uM incubated for 18 hrs; format: functional
In short: as §1

[14] = Cytotoxicity against mouse BALB/3T3 clone A31 cells incubated for 48 hrs by celltiter glo luminescent assay; format: toxicity, cell-based
Staphylococcus aureus [15] = assay: Antibiofilm activity against Staphylococcus aureus ATCC 25923 assessed as reduction in bacterial biomass at 50 uM incubated for 18 hrs by crystal violet staining based assay relative to control; format: functional; set-up: scale not given: the % may be the effect or the level left
In short: as §4

Pseudomonas aeruginosa [16] = assay: Antibiofilm activity against Pseudomonas aeruginosa ATCC 15442 assessed as reduction in bacterial viability incubated for 18 hrs; format: functional
In short: as §2

[17] = Selectivity index, ratio of CC50 for cytotoxicity against mouse BALB/3T3 clone A31 cells to MIC for antibacterial activity against Staphylococcus aureus ATCC 29213 assessed as bacterial growth inhibition; format: toxicity, cell-based; settings: read-out: Selectivity Index
Pseudomonas aeruginosa [18] = assay: Antibiofilm activity against Pseudomonas aeruginosa ATCC 15442 assessed as reduction in bacterial biomass at 10 to 50 uM incubated for 18 hrs by crystal violet staining based assay; format: functional, organism-based; settings: dose 10-50 µM
In short: as §4

Pseudomonas aeruginosa [19] = assay: Antibiofilm activity against Pseudomonas aeruginosa ATCC 15442 assessed as reduction in bacterial viability at 50 uM incubated for 18 hrs; format: functional, organism-based
In short: as §2

Pseudomonas aeruginosa [20] = assay: Antibiofilm activity against Pseudomonas aeruginosa ATCC 15442 assessed as reduction in biofilm formation at 25 uM incubated for 18 hrs; format: functional, organism-based
In short: as §5

Pseudomonas aeruginosa [21] = assay: Antibiofilm activity against Pseudomonas aeruginosa ATCC 15442 assessed as reduction in biofilm formation at 100 uM incubated for 18 hrs relative to control; format: functional; set-up: scale not given: the % may be the effect or the level left
In short: as §5

Pseudomonas aeruginosa [22] = assay: Antibiofilm activity against Pseudomonas aeruginosa ATCC 15442 assessed as reduction in bacterial biomass at 40 to 80 uM incubated for 18 hrs by crystal violet staining based assay relative to control; format: functional; set-up: scale not given: the % may be the effect or the level left; settings: dose 40-80 µM
In short: as §4

Pseudomonas aeruginosa [23] = assay: Antibiofilm activity against Pseudomonas aeruginosa ATCC 15442 assessed as reduction in bacterial viability at 20 to 40 uM incubated for 18 hrs relative to control; format: functional; settings: dose 20-40 µM
In short: as §2

Pseudomonas aeruginosa [24] = assay: Antibiofilm activity against Pseudomonas aeruginosa ATCC 15442 assessed as reduction in bacterial biomass at 1 to 200 uM incubated for 18 hrs by crystal violet staining based assay; format: functional, organism-based; settings: dose 1-200 µM
In short: as §4

Pseudomonas aeruginosa [25] = assay: Antibiofilm activity against Pseudomonas aeruginosa ATCC 15442 assessed as reduction in bacterial viability at 200 uM incubated for 18 hrs; format: functional, organism-based
In short: as §2

Pseudomonas aeruginosa [26] = assay: Antibiofilm activity against Pseudomonas aeruginosa ATCC 15442 assessed as reduction in bacterial biomass at 2.5 to 320 uM incubated for 18 hrs by crystal violet staining based assay; format: functional, organism-based; settings: dose 2.5-320 µM
In short: as §4

Pseudomonas aeruginosa [27] = assay: Antibiofilm activity against Pseudomonas aeruginosa ATCC 15442 assessed as reduction in bacterial viability at 2.5 to 320 uM incubated for 18 hrs; format: functional, organism-based; settings: dose 2.5-320 µM
In short: as §2

CCn1cc(C(=O)O)c(=O)c2cc(F)c(N3CC[N+]4(CN5C(=N4)C(C(=O)O)=Cc4ccccc45)C(C)C3)c(F)c21.[I-] (stereo unspecified)
Activity (Staphylococcus aureus [1]): >90%

C[N+]1(C)CCN(c2cc3c(cc2F)c(=O)c(C(=O)O)cn3C2CC2)CC1.[I-]
Activity (Staphylococcus aureus [2]): 2 log10CFU | Activity (Pseudomonas aeruginosa [3]): 50% | MIC (Staphylococcus aureus [4]): 6.25 µM | Activity (Staphylococcus aureus [5]): inactive | Activity [6]: Non-Toxic | MIC (Pseudomonas aeruginosa [7]): 6.25 µM | selectivity ratio [8]: > 32 | MBIC (Pseudomonas aeruginosa [9]): 50 µM | Activity (Pseudomonas aeruginosa [10]): >90% | Activity (Staphylococcus aureus [11]): 60% | viability at 48 h, 200 µM [12]: 108% | Activity (Pseudomonas aeruginosa [13]): 2 log10CFU | CC50 at 48 h [14]: > 200 µM | Activity (Staphylococcus aureus [15]): 100% | MBIC (Pseudomonas aeruginosa [16]): 25 µM | selectivity ratio [17]: > 32 | Activity (Pseudomonas aeruginosa [18]): inactive

O=C(O)C1=Cc2ccccc2N2C[N+]3(CCCN(c4cc5c(cc4F)c(=O)c(C(=O)O)cn5C4CC4)CC3)N=C12.[Cl-] (stereo unspecified)
Activity (Pseudomonas aeruginosa [3]): 50% | MIC (Staphylococcus aureus [4]): 25 µM | Activity [6]: Non-Toxic | MIC (Pseudomonas aeruginosa [7]): 25 µM | selectivity ratio [8]: 6.4 | viability at 48 h, 200 µM [12]: 1.55% | Activity (Pseudomonas aeruginosa [19]): Active | Activity (Pseudomonas aeruginosa [13]): 2 log10CFU | CC50 at 48 h [14]: 160 µM | Activity (Pseudomonas aeruginosa [20]): Active | Activity (Pseudomonas aeruginosa [21]): 80% | selectivity ratio [17]: 6.4 | Activity (Pseudomonas aeruginosa [18]): inactive

O=C(O)C1=Cc2ccccc2N2C[N+]3(CCN(c4cc5c(cc4F)c(=O)c(C(=O)O)cn5C4CC4)CC3)N=C12.[I-]
Activity (Pseudomonas aeruginosa [22]): >90% | Activity (Pseudomonas aeruginosa [23]): >90% | Activity (Staphylococcus aureus [1]): >90%

O=C(O)c1cn(C2CC2)c2cc(N3CCNCC3)c(F)cc2c1=O [CIPROFLOXACIN HYDROCHLORIDE]
MIC (Staphylococcus aureus [4]): 1.36 µM | MIC (Pseudomonas aeruginosa [7]): 2.72 µM | Activity (Pseudomonas aeruginosa [24]): inactive | Activity (Pseudomonas aeruginosa [25]): Active | Activity (Pseudomonas aeruginosa [26]): Active | Activity (Pseudomonas aeruginosa [27]): Active

CCn1cc(C(=O)O)c(=O)c2cc(F)c(N3CC[N+]4(CC3)CN3C(=N4)C(C(=O)O)=Cc4ccccc43)nc21.[I-]
Activity (Pseudomonas aeruginosa [22]): >90% | Activity (Pseudomonas aeruginosa [23]): >90% | Activity (Staphylococcus aureus [1]): >90%

CCn1cc(C(=O)O)c(=O)c2cc(F)c(N3CC[N+](C)(C)CC3)cc21
MIC (Staphylococcus aureus [4]): 25 µM | MIC (Pseudomonas aeruginosa [7]): > 50 µM

CCn1cc(C(=O)O)c(=O)c2cc(F)c(N3CC[N+](C)(C)C(C)C3)c(F)c21 (stereo unspecified)
MIC (Staphylococcus aureus [4]): 25 µM | MIC (Pseudomonas aeruginosa [7]): 75 µM

CCn1cc(C(=O)O)c(=O)c2cnc(N3CC[N+](C)(C)CC3)nc21
MIC (Staphylococcus aureus [4]): > 50 µM | MIC (Pseudomonas aeruginosa [7]): > 50 µM

CCn1cc(C(=O)O)c(=O)c2cc(F)c(N3CC[N+](C)(C)CC3)nc21
MIC (Staphylococcus aureus [4]): 50 µM | MIC (Pseudomonas aeruginosa [7]): > 50 µM

C[N+]1(C)CCCN(c2cc3c(cc2F)c(=O)c(C(=O)O)cn3C2CC2)CC1.[I-]
Activity (Staphylococcus aureus [2]): 2 log10CFU | Activity (Pseudomonas aeruginosa [3]): 50% | Activity (Pseudomonas aeruginosa [22]): >90% | MIC (Staphylococcus aureus [4]): 6.25 µM | Activity (Staphylococcus aureus [5]): inactive | Activity [6]: Non-Toxic | Activity (Pseudomonas aeruginosa [23]): >90% | Activity (Staphylococcus aureus [1]): >90% | MIC (Pseudomonas aeruginosa [7]): 6.25 µM | selectivity ratio [8]: > 32 | MBIC (Pseudomonas aeruginosa [9]): 50 µM | Activity (Pseudomonas aeruginosa [10]): >90% | Activity (Staphylococcus aureus [11]): 60% | viability at 48 h, 200 µM [12]: 81.7% | Activity (Pseudomonas aeruginosa [13]): 2 log10CFU | CC50 at 48 h [14]: > 200 µM | Activity (Staphylococcus aureus [15]): 100% | MBIC (Pseudomonas aeruginosa [16]): 25 µM | selectivity ratio [17]: > 32 | Activity (Pseudomonas aeruginosa [18]): inactive
